Measurements: ChEMBL document CHEMBL1122785, “Synthesis and evaluation of a series of 2'-O-acyl derivatives of 9-beta-D-arabinofuranosyladenine as antiherpes agents” (J Med Chem, 1984)
Values after ≈ are worked out from the molar mass of the structure shown.

Tests used:
[1] = Solubility of 10 mg compound in aqueous buffer at pH 7.3 and 37 degree Centigrade after 8.0 hr; format: physicochemical; conditions: read-out: Concentration
Method in brief: (§1)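 Crystalline compound (stated amount) was agitated in 1 mL phosphate-buffered saline (NaH2PO4/NaCl, pH 7.3) at 37 °C. At each time point samples were centrifuged 5 min at 14000 rpm. Supernatant was diluted in mobile phase and quantified by HPLC against standards. Concentrations were corrected for prodrug decomposition.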

[2] = Solubility of 10 mg compound in aqueous buffer at pH 7.3 and 37 degree Celsius after 13.5 hr; format: physicochemical; conditions: read-out: Concentration; method in brief: as §1
[3] = Solubility of 10 mg compound in aqueous buffer at pH 7.3 and 37 degree Celsius after 4.0 hr; format: physicochemical; conditions: read-out: Concentration; method in brief: as §1
[4] = Compound was evaluated for the octanol/water partition coefficient at 37 degree Celsius at 24.5 hour; format: physicochemical
Method in brief: (§2)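 Dilute aqueous solutions were equilibrated with 1-octanol at 37 °C. At each sampling interval the tubes were centrifuged. Aliquots of the octanol layer, then of the water layer, were diluted into methanol and stored at -20 °C for analysis.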

[5] = Compound was evaluated for the octanol/water partition coefficient at 37 degree Celsius at 3.0 hr; format: physicochemical; method in brief: as §2
[6] = Compound was evaluated for the octanol/water partition coefficient at 37 degree Celsius at 4.5 hour; format: physicochemical; method in brief: as §2
Human alphaherpesvirus 1 [7] = test: virus rating as the measure of the activity against herpes simplex virus type 1(strain 377); format: functional
Human alphaherpesvirus 1 [8] = test: In vitro activity against herpes simplex virus type 1(strain 377) and the minimum inhibitory concentration was determined; format: functional
[9] = Solubility of 20 mg compound in aqueous buffer at pH 7.3 and 37 degree Celsius after 13.5 hr; format: physicochemical; conditions: read-out: Concentration; method in brief: as §1
[10] = Solubility of 20 mg compound in aqueous buffer at pH 7.3 and 37 degree Celsius after 4.0 hr; format: physicochemical; conditions: read-out: Concentration; method in brief: as §1
[11] = Solubility of 20 mg compound in aqueous buffer at pH 7.3 and 37 degree Centigrade after 8.0 hr; format: physicochemical; conditions: read-out: Concentration; method in brief: as §1
[12] = Compound was evaluated for the octanol/water partition coefficient at 37 degree Celsius at 1.0hr; format: physicochemical; conditions: 1 h; method in brief: as §2
[13] = Compound was evaluated for the octanol/water partition coefficient at 37 degree Celsius at 10.5 hour; format: physicochemical; method in brief: as §2
[14] = Solubility of 150 mg compound in aqueous buffer at pH 7.3 and 37 degree Celsius after 4.0 hr; format: physicochemical; conditions: read-out: Concentration; method in brief: as §1
[15] = Solubility of 150 mg compound in aqueous buffer at pH 7.3 and 37 degree Celsius after 8.0 hr; format: physicochemical; conditions: read-out: Concentration; method in brief: as §1
Human alphaherpesvirus 1 [16] = test: Compound was evaluated for its activity against herpes simplex virus type 1(strain 377) and the minimum inhibitory concentration was determined; format: functional

SMILES	solubility at 8 h [1] [mg/mL]	solubility at 13.5 h [2] [mg/mL]	solubility at 4 h [3] [mg/mL]	Partition coefficient [4]	Partition coefficient [5]	Partition coefficient [6]	VR (Human alphaherpesvirus 1 [7])	MIC50 (Human alphaherpesvirus 1 [8]) [µg/mL]	solubility at 13.5 h [9] [mg/mL]	solubility at 4 h [10] [mg/mL]	solubility at 8 h [11] [mg/mL]	Partition coefficient [12]	Partition coefficient [13]	solubility at 4 h [14] [mg/mL]	solubility at 8 h [15] [mg/mL]	MIC50 (Human alphaherpesvirus 1 [16]) [µg/mL]
CCCC(=O)O[C@H]1C(n2cnc3c(N)ncnc32)O[C@H](CO)[C@@H]1O (some centres undefined)	3.54 (≈ 10.5 mM)	3.31 (≈ 9.81 mM)	3.38 (≈ 10 mM)	0.975	0.911	0.969	1.5	71.9 (≈ 0.213 mM)								
CCCCC(=O)O[C@H]1C(n2cnc3c(N)ncnc32)O[C@H](CO)[C@@H]1O (some centres undefined)				2.8	2.5	2.2	2.6	56.8 (≈ 0.162 mM)	11 (≈ 31.3 mM)	9.28 (≈ 26.4 mM)	10.8 (≈ 30.7 mM)	2.5	3			
CCC(=O)O[C@H]1C(n2cnc3c(N)ncnc32)O[C@H](CO)[C@@H]1O (some centres undefined)				0.329	0.359	0.318	1.9	29.3 (≈ 0.0906 mM)	13 (≈ 40.2 mM)	11.1 (≈ 34.3 mM)	11 (≈ 34 mM)	0.336	0.335			
CC(=O)O[C@H]1C(n2cnc3c(N)ncnc32)O[C@H](CO)[C@@H]1O (some centres undefined)				0.122	0.134	0.118	2.3	26.2 (≈ 0.0847 mM)				0.149	0.127	93.6 (≈ 303 mM)	93.6 (≈ 303 mM)	
Nc1ncnc2c1ncn2[C@@H]1O[C@H](CO)[C@@H](O)[C@@H]1O [VIDARABINE]							2									9.5 (≈ 0.0355 mM)
